Experimental data reported in ChEMBL document CHEMBL4041548, “Ester Prodrugs of IHVR-19029 with Enhanced Oral Exposure and Prevention of Gastrointestinal Glucosidase Interaction” (ACS Med Chem Lett, 2017).
Active and inactive are the calls of the source. The rule behind the calls is not given here.

Assays:
[1] = Stability in simulated gastric fluid assessed as parent compound remaining at 5 uM measured after 4 hrs by LC-MS/MS analysis
Outline: (§1)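 Chemical stability assessed by incubation in simulated gastric fluid and simulated intestinal fluid; percent of compound remaining was measured.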

[2] = Stability in simulated intestinal fluid assessed as parent compound remaining at 5 uM measured after 4 hrs by LC-MS/MS analysis; outline: as §1
[3] = Prodrug activation in simulated intestinal fluid assessed as 3-(tert-butyl)-1-cyclohexyl-1-(6-((2R,3R,4R,5S)-3,4,5-trihydroxy-2-(hydroxymethyl)piperidin-1-yl)hexyl)urea formation at 5 uM measured after 4 hrs by LC-MS/MS analysis; outline: as §1
[4] = Prodrug activation in human intestinal S9 fraction assessed as 3-(tert-butyl)-1-cyclohexyl-1-(6-((2R,3R,4R,5S)-3,4,5-trihydroxy-2-(hydroxymethyl)piperidin-1-yl)hexyl)urea formation by measuring prodrug remaining at 200 uM measured after 1 hr in presence or absence of NADPH by LC-MS/MS analysis; set-up: species or system Intestine; conditions: s9, 1 h
Outline: (§2)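 Compounds incubated with intestinal S9 fraction for 1 h. Percent prodrug remaining and percent conversion to the parent were measured.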

[5] = Prodrug activation in mouse intestinal S9 fraction assessed as 3-(tert-butyl)-1-cyclohexyl-1-(6-((2R,3R,4R,5S)-3,4,5-trihydroxy-2-(hydroxymethyl)piperidin-1-yl)hexyl)urea formation by measuring prodrug remaining at 200 uM measured after 1 hr in presence or absence of NADPH by LC-MS/MS analysis; set-up: species or system Intestine; conditions: s9, 1 h; outline: as §2
[6] = Inhibition of pig liver endoplasmic reticulum alpha glucosidase-1 using 4-methylumbelliferyl-alpha-D-glucoside as substrate measured after 90 mins by fluorescence analysis; set-up: species or system Sus scrofa
[7] = Inhibition of pig liver endoplasmic reticulum alpha glucosidase-2 using 4-methylumbelliferyl-alpha-D-glucoside as substrate measured after 60 mins by fluorescence analysis; set-up: species or system Sus scrofa
Bos taurus = species on record: Bos taurus; assay: Inhibition of endoplasmic reticulum alpha-glucosidase in MDBK cells infected with Bovine Viral Diarrhea virus assessed as reduction in BVDV envelope glycoprotein E2 level at 3 to 100 uM by immunoblot analysis; assay type: cell-based
Outline: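 MDBK cells infected with BVDV, then treated with various concentrations of the compounds. Cell lysates were run on SDS-PAGE and immunoblotted for the E2 envelope glycoprotein, looking for a mobility shift and lower intensity, with β-actin as internal control.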

[8] = Inhibition of endoplasmic reticulum alpha-glucosidase in human Huh7.5 cells infected with DENV assessed as reduction in viral growth by measuring DENV RNA level by qRT-PCR method; assay type: cell-based
Outline: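 Huh7.5 cells infected with dengue virus and treated with a concentration series of the compounds (n = 4). DENV RNA was quantified by qRT-PCR and the EC50 was calculated.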

[9] = Half life in pooled human liver microsomes at 200 uM by LC-MS/MS analysis; assay type: ADME, microsome; conditions: liver microsomes
Outline: (§3)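 Prodrugs or parent incubated in pooled human or mouse liver microsomes for up to 60 min, with or without cofactor. Percent remaining and percent conversion to the parent were measured.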

[10] = Half life in pooled mouse liver microsomes at 200 uM by LC-MS/MS analysis; assay type: ADME, microsome; conditions: liver microsomes; outline: as §3
[11] = Metabolic stability in pooled human liver microsomes assessed as parent compound remaining at 200 uM measured after 60 mins by LC-MS/MS analysis; assay type: ADME, microsome; conditions: liver microsomes, read-out: Stability; outline: as §3
[12] = Metabolic stability in pooled mouse liver microsomes assessed as parent compound remaining at 200 uM measured after 60 mins in presence of NADPH and UDPGA by LC-MS/MS analysis; assay type: ADME, microsome; conditions: read-out: Stability; outline: as §3
[13] = Metabolic stability in pooled mouse liver microsomes assessed as parent compound remaining at 200 uM measured after 60 mins by LC-MS/MS analysis; assay type: ADME, microsome; conditions: liver microsomes, read-out: Stability; outline: as §3
[14] = Metabolic stability in human plasma assessed as parent compound remaining at 5 uM measured after 2 hrs by LC-MS/MS analysis; assay type: ADME, cell-free; conditions: read-out: Stability
Outline: (§4)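 Compounds incubated in human or mouse plasma for 2 h. Percent remaining and percent conversion to the parent were determined.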

[15] = Metabolic stability in mouse plasma assessed as parent compound remaining at 5 uM measured after 2 hrs by LC-MS/MS analysis; assay type: ADME, cell-free; conditions: read-out: Stability; outline: as §4
Mus musculus [16] = assay: Prodrug activation in BALB/c mouse assessed as 3-(tert-butyl)-1-cyclohexyl-1-(6-((2R,3R,4R,5S)-3,4,5-trihydroxy-2-(hydroxymethyl)piperidin-1-yl)hexyl)urea Tmax at 5 mg/kg, iv as bolus administration by LC-MS/MS analysis; assay type: organism-based; conditions: in vivo
Outline: (§5)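 Male BALB/c mice dosed with the prodrugs or the parent orally (25 or 100 mg/kg) or intravenously (5 mg/kg). The parent compound was quantified in plasma and PK parameters were derived from it. The first sampling point was 5 min post-dose, and prodrugs were tracked up to 4 h.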

Mus musculus [17] = assay: Prodrug activation in BALB/c mouse assessed as 3-(tert-butyl)-1-cyclohexyl-1-(6-((2R,3R,4R,5S)-3,4,5-trihydroxy-2-(hydroxymethyl)piperidin-1-yl)hexyl)urea Tmax at 100 mg/kg, po administered as single dose by LC-MS/MS analysis; assay type: organism-based; conditions: in vivo; outline: as §5
Mus musculus [18] = assay: Prodrug activation in BALB/c mouse assessed as 3-(tert-butyl)-1-cyclohexyl-1-(6-((2R,3R,4R,5S)-3,4,5-trihydroxy-2-(hydroxymethyl)piperidin-1-yl)hexyl)urea Cmax at 25 mg/kg, po administered as single dose by LC-MS/MS analysis; assay type: organism-based; set-up: dose 25 mg/kg, route oral; conditions: in vivo; outline: as §5
Mus musculus [19] = assay: Prodrug activation in BALB/c mouse assessed as 3-(tert-butyl)-1-cyclohexyl-1-(6-((2R,3R,4R,5S)-3,4,5-trihydroxy-2-(hydroxymethyl)piperidin-1-yl)hexyl)urea half life at 25 mg/kg, po administered as single dose by LC-MS/MS analysis; assay type: organism-based; conditions: in vivo; outline: as §5
Mus musculus [20] = assay: Prodrug activation in BALB/c mouse assessed as 3-(tert-butyl)-1-cyclohexyl-1-(6-((2R,3R,4R,5S)-3,4,5-trihydroxy-2-(hydroxymethyl)piperidin-1-yl)hexyl)urea half life at 100 mg/kg, po administered as single dose by LC-MS/MS analysis; assay type: organism-based; conditions: in vivo; outline: as §5
Mus musculus [21] = assay: Prodrug activation in BALB/c mouse assessed as 3-(tert-butyl)-1-cyclohexyl-1-(6-((2R,3R,4R,5S)-3,4,5-trihydroxy-2-(hydroxymethyl)piperidin-1-yl)hexyl)urea AUC(0 to infinity) at 5 mg/kg, iv as bolus administration by LC-MS/MS analysis; assay type: organism-based; set-up: dose 5 mg/kg, route intravenous, time infinity; conditions: in vivo
Mus musculus [22] = assay: Prodrug activation in BALB/c mouse assessed as 3-(tert-butyl)-1-cyclohexyl-1-(6-((2R,3R,4R,5S)-3,4,5-trihydroxy-2-(hydroxymethyl)piperidin-1-yl)hexyl)urea AUC(0 to infinity) at 25 mg/kg, po administered as single dose by LC-MS/MS analysis; assay type: organism-based; set-up: dose 25 mg/kg, time infinity, route oral; conditions: in vivo
Mus musculus [23] = assay: Prodrug activation in BALB/c mouse assessed as 3-(tert-butyl)-1-cyclohexyl-1-(6-((2R,3R,4R,5S)-3,4,5-trihydroxy-2-(hydroxymethyl)piperidin-1-yl)hexyl)urea AUC(0 to infinity) at 100 mg/kg, po administered as single dose by LC-MS/MS analysis; assay type: organism-based; set-up: dose 100 mg/kg, route oral, time infinity; conditions: in vivo
[24] = Apparent permeability of the compound across apical side to basolateral side in human Caco2 cells assessed as drug recovery at 5 uM measured after 2 hrs by LC-MS/MS analysis; assay type: ADME, cell-based; conditions: Caco-2, read-out: Drug recovery
[25] = Apparent permeability of the compound across basolateral side to apical side in human Caco2 cells assessed as drug recovery at 5 uM measured after 2 hrs by LC-MS/MS analysis; assay type: ADME, cell-based; conditions: Caco-2, read-out: Drug recovery

## CCCC(=O)OC[C@@H]1[C@@H](OC(=O)CCC)[C@H](OC(=O)CCC)[C@@H](OC(=O)CCC)CN1CCCCCCN(C(=O)NC(C)(C)C)C1CCCCC1
[1]
  Stability: 89%
[2]
  Stability: 72%
[3]
  Drug metabolism: 0%
[4]
  Stability: < 50%
[5]
  Stability: < 50%
[6]
  IC50: > 80 µM
[7]
  IC50: > 100 µM
Bos taurus
  inhibition: Active
[8]
  EC50: 16.1 µM
[9]
  half-life at 200 µM: 14 min
[10]
  half-life at 200 µM: 20 min
[11]
  remaining at 1 h, 200 µM: 4%
[12]
  remaining at 1 h, 200 µM: 10%
[13]
  remaining at 1 h, 200 µM: 12%
[14]
  remaining at 2 h, 5 µM: 106%
[15]
  remaining at 2 h, 5 µM: 0%
Mus musculus [16]
  Tmax: 4.98 min
Mus musculus [17]
  Tmax: 30 min
Mus musculus [18]
  Cmax: 319 ng/mL
Mus musculus [19]
  t1/2: 103 min
Mus musculus [20]
  t1/2: 137 min
Mus musculus [21]
  AUC: 2288 ng·mL·h
Mus musculus [22]
  AUC: 529 ng·mL·h
Mus musculus [23]
  AUC: 3884 ng·mL·h
[24]
  recovery at 2 h, 5 µM: < 60%
[25]
  recovery at 2 h, 5 µM: < 60%

## CC(=O)OC[C@@H]1[C@@H](OC(C)=O)[C@H](OC(C)=O)[C@@H](OC(C)=O)CN1CCCCCCN(C(=O)NC(C)(C)C)C1CCCCC1
[1]
  Stability: 94%
[2]
  Stability: 91%
[3]
  Drug metabolism: 0%
[4]
  Stability: < 50%
[5]
  Stability: < 50%
[6]
  IC50: > 80 µM
[7]
  IC50: > 100 µM
Bos taurus
  inhibition: Active
[8]
  EC50: 15.6 µM
[9]
  half-life at 200 µM: 3 min
[10]
  half-life at 200 µM: 2 min
[11]
  remaining at 1 h, 200 µM: 0%
[12]
  remaining at 1 h, 200 µM: 0%
[13]
  remaining at 1 h, 200 µM: 0%
[14]
  remaining at 2 h, 5 µM: 84%
[15]
  remaining at 2 h, 5 µM: 0%
Mus musculus [16]
  Tmax: 15 min
Mus musculus [17]
  Tmax: 15 min
Mus musculus [18]
  Cmax: 375 ng/mL
Mus musculus [19]
  t1/2: 84 min
Mus musculus [20]
  t1/2: 43.2 min
Mus musculus [21]
  AUC: 368 ng·mL·h
Mus musculus [22]
  AUC: 359 ng·mL·h
Mus musculus [23]
  AUC: 1912 ng·mL·h
[24]
  recovery at 2 h, 5 µM: 9%
[25]
  recovery at 2 h, 5 µM: 42%

## CC(C)C(=O)OC[C@@H]1[C@@H](OC(=O)C(C)C)[C@H](OC(=O)C(C)C)[C@@H](OC(=O)C(C)C)CN1CCCCCCN(C(=O)NC(C)(C)C)C1CCCCC1
[1]
  Stability: 108%
[2]
  Stability: 90%
[3]
  Drug metabolism: 0%
[4]
  Stability: < 50%
[5]
  Stability: < 50%
[6]
  IC50: > 80 µM
[7]
  IC50: > 100 µM
Bos taurus
  inhibition: Active
[8]
  EC50: 94.7 µM
[9]
  half-life at 200 µM: 10 min
[10]
  half-life at 200 µM: 14 min
[11]
  remaining at 1 h, 200 µM: 2%
[12]
  remaining at 1 h, 200 µM: 5%
[13]
  remaining at 1 h, 200 µM: 7%
[14]
  remaining at 2 h, 5 µM: 100%
[15]
  remaining at 2 h, 5 µM: 0%
Mus musculus [16]
  Tmax: 4.98 min
Mus musculus [17]
  Tmax: 30 min
Mus musculus [18]
  Cmax: 104 ng/mL
Mus musculus [19]
  t1/2: 34.8 min
Mus musculus [20]
  t1/2: 70.8 min
Mus musculus [21]
  AUC: 569 ng·mL·h
Mus musculus [22]
  AUC: 197 ng·mL·h
Mus musculus [23]
  AUC: 362 ng·mL·h
[24]
  recovery at 2 h, 5 µM: < 60%
[25]
  recovery at 2 h, 5 µM: < 60%
